Reference: ChEMBL document CHEMBL3124843, “Synthesis, cytostatic, antimicrobial, and anti-HCV activity of 6-substituted 7-(het)aryl-7-deazapurine ribonucleosides” (J Med Chem, 2014)
Active and inactive are the calls of the source. How the calls were made is not given here.

Legend:
[1] = Cytotoxicity against human HuH7 cells infected with Hepatitis C virus subtype 2a; assay type: cell-based, Huh-7
[2] = tested on: Hepatitis C virus; assay: Antiviral activity against Hepatitis C virus subtype 2a infected in human HuH7 cells; assay type: functional, organism-based, Hepacivirus hominis; details: genotype 2a, Huh-7
[3] = Cytotoxicity against human HuH7 cells infected with Hepatitis C virus subtype 1b; assay type: cell-based, Huh-7
[4] = tested on: Hepatitis C virus; assay: Antiviral activity against Hepatitis C virus subtype 1b infected in human HuH7 cells; assay type: functional, organism-based, Hepacivirus hominis; details: genotype 1b, Huh-7
[5] = tested on: Candida tropicalis; assay: Antifungal activity against Candida tropicalis after 48 hrs; assay type: functional, organism-based
[6] = tested on: Pichia kudriavzevii; assay: Antifungal activity against Candida crusei after 48 hrs; assay type: functional, organism-based
[7] = tested on: Candida parapsilosis; assay: Antifungal activity against Candida parapsilosis after 48 hrs; assay type: functional, organism-based
[8] = tested on: Candida albicans; assay: Antifungal activity against Candida albicans after 48 hrs; assay type: functional, organism-based
[9] = tested on: Pseudomonas aeruginosa; assay: Antibacterial activity against multi-resistant Pseudomonas aeruginosa A/16575 after 24 hrs; assay type: functional, organism-based
[10] = tested on: Escherichia coli; assay: Antibacterial activity against multi-resistant Escherichia coli C/16702 after 24 hrs; assay type: functional, organism-based
[11] = tested on: Staphylococcus haemolyticus; assay: Antibacterial activity against methicillin-resistant Staphylococcus haemolyticus A/16568 after 24 hrs; assay type: functional, organism-based
[12] = tested on: Staphylococcus aureus; assay: Antibacterial activity against methicillin-resistant Staphylococcus aureus MRSA 4591 after 24 hrs; assay type: functional, organism-based
[13] = tested on: Pseudomonas aeruginosa; assay: Antibacterial activity against Pseudomonas aeruginosa CCM 3955 after 24 hrs; assay type: functional, organism-based
[14] = tested on: Escherichia coli; assay: Antibacterial activity against Escherichia coli CCM 3954 after 24 hrs; assay type: functional, organism-based
[15] = tested on: Staphylococcus aureus; assay: Antibacterial activity against Staphylococcus aureus CCM 3953 after 24 hrs; assay type: functional, organism-based
[16] = tested on: Enterococcus faecalis; assay: Antibacterial activity against Enterococcus faecalis CCM 4224 after 24 hrs; assay type: functional, organism-based
[17] = Antiproliferative activity against human HeLaS3 cells after 72 hrs by XTT assay; assay type: functional, cell-based; details: HeLa S3, 72 h
In short: (§1)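 Antiproliferative test on HL-60 promyelocytic leukemia and HeLa S3 cervical carcinoma cells growing in liquid suspension.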

[18] = tested on: HL-60; assay: Antiproliferative activity against human HL60 cells after 72 hrs by XTT assay; assay type: functional, cell-based; details: HL-60, 72 h; in short: as §1
[19] = tested on: HepG2; assay: Antiproliferative activity against human HepG2 cells after 72 hrs by XTT assay; assay type: functional, cell-based; details: HepG2, 72 h
[20] = tested on: MRC5; assay: Cytostatic activity against human MRC5 cells after 72 hrs by MTT assay; assay type: ADME, cell-based; details: MRC5, 72 h
In short: (§2)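 IC50 is the concentration that cuts cell growth by 50%, read by quantitative metabolic MTT staining after a 3-day treatment. The resistant sublines were made by raising the concentration of the cytotoxic drug step by step. CEM-DNR-bulk (daunorubicin-selected) stably overexpresses mrp-1. K562-TAX (paclitaxel-selected) expresses only mdr-1. HCT116p53−/− carries null p53 alleles. BJ and MRC-5 are nonmalignant fibroblasts.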

[21] = tested on: BJ; assay: Cytostatic activity against human BJ cells after 72 hrs by MTT assay; assay type: ADME, cell-based; in short: as §2
[22] = tested on: HCT-116; assay: Cytostatic activity against p53-deficient human HCT116 cells after 72 hrs by MTT assay; assay type: functional, cell-based; details: HCT-116, 72 h; in short: as §2
[23] = tested on: HCT-116; assay: Cytostatic activity against human HCT116 cells after 72 hrs by MTT assay; assay type: functional, cell-based; details: HCT-116, 72 h; in short: as §2
[24] = tested on: A549; assay: Cytostatic activity against human A549 cells after 72 hrs by MTT assay; assay type: functional, cell-based; details: A549, 72 h; in short: as §2
[25] = tested on: K562; assay: Cytostatic activity against paclitaxel-resistant human K562 cells after 72 hrs by MTT assay; assay type: functional, cell-based; details: K562, 72 h; in short: as §2
[26] = tested on: K562; assay: Cytostatic activity against human K562 cells after 72 hrs by MTT assay; assay type: functional, cell-based; details: K562, 72 h; in short: as §2
[27] = Cytostatic activity against human CEM-DNR-bulk cells after 72 hrs by MTT assay; assay type: functional, cell-based; in short: as §2
[28] = tested on: CCRF-CEM; assay: Cytostatic activity against human CCRF-CEM cells after 72 hrs by MTT assay; assay type: functional, cell-based; in short: as §2

| SMILES | CC50 [1] | EC50 [2] | CC50 [3] | EC50 [4] | Activity [5] | Activity [6] | Activity [7] | Activity [8] | Activity [9] | Activity [10] | Activity [11] | Activity [12] | Activity [13] | Activity [14] | Activity [15] | Activity [16] | IC50 [17] | IC50 [18] | IC50 [19] | IC50 [20] | other results |
| --- | --- | --- | --- | --- | --- | --- | --- | --- | --- | --- | --- | --- | --- | --- | --- | --- | --- | --- | --- | --- | --- |
| CN(C)c1ncnc2c1c(-c1ccccc1)cn2[C@@H]1O[C@H](CO)[C@@H](O)[C@H]1O | > 44 µM | > 44 µM | > 44 µM | 26.9 µM | inactive | inactive | inactive | inactive | inactive | inactive | inactive | inactive | inactive | inactive | inactive | inactive | > 20 µM | > 20 µM | > 20 µM | > 100 µM | IC50 [21]: > 100 µM; IC50 [22]: > 20 µM; IC50 [23]: > 20 µM; IC50 [24]: > 100 µM; IC50 [25]: > 20 µM; IC50 [26]: > 20 µM; IC50 [27]: > 20 µM; IC50 [28]: > 20 µM |
| O=c1[nH]cnc2c1c(-c1ccco1)cn2[C@@H]1O[C@H](CO)[C@@H](O)[C@H]1O | > 44 µM | > 44 µM | > 44 µM | > 44 µM | inactive | inactive | inactive | inactive | inactive | inactive | inactive | inactive | inactive | inactive | inactive | inactive | 5.78 µM | 2.2 µM | > 15 µM | > 100 µM | IC50 [21]: > 100 µM; IC50 [22]: > 20 µM; IC50 [23]: 18.3 µM; IC50 [24]: > 20 µM; IC50 [25]: 17.8 µM; IC50 [26]: 15.5 µM; IC50 [27]: > 20 µM; IC50 [28]: > 20 µM |
| O=c1[nH]cnc2c1c(-c1cc3ccccc3o1)cn2[C@@H]1O[C@H](CO)[C@@H](O)[C@H]1O | > 44 µM | 17.4 µM | > 44 µM | 7.21 µM | inactive | inactive | inactive | inactive | inactive | inactive | inactive | inactive | inactive | inactive | inactive | inactive | > 20 µM | > 20 µM | > 20 µM | > 100 µM | IC50 [21]: 62.7 µM; IC50 [22]: > 20 µM; IC50 [23]: > 20 µM; IC50 [24]: > 20 µM; IC50 [25]: > 20 µM; IC50 [26]: > 20 µM; IC50 [27]: > 20 µM; IC50 [28]: > 20 µM |
| Cc1ncnc2c1c(Br)cn2[C@@H]1O[C@H](CO)[C@@H](O)[C@H]1O | 28.2 µM | 20.7 µM | 35.6 µM | 12 µM | inactive | inactive | inactive | inactive | inactive | inactive | inactive | inactive | inactive | inactive | inactive | inactive | 13.8 µM | 7.24 µM | 5.55 µM | 24.4 µM | IC50 [21]: > 100 µM; IC50 [22]: 19.6 µM; IC50 [23]: 15.7 µM; IC50 [24]: > 20 µM; IC50 [25]: 15.8 µM; IC50 [26]: > 20 µM; IC50 [27]: > 20 µM; IC50 [28]: 15 µM |
| COc1nc(N)nc2c1c(-c1cc3ccccc3o1)cn2[C@@H]1O[C@H](CO)[C@@H](O)[C@H]1O | > 44 µM | 20.7 µM | > 44 µM | 8.98 µM | inactive | inactive | inactive | inactive | inactive | inactive | inactive | inactive | inactive | inactive | inactive | inactive | > 20 µM | > 20 µM | > 20 µM | 22.7 µM | IC50 [21]: 25.6 µM; IC50 [22]: > 20 µM; IC50 [23]: > 20 µM; IC50 [24]: > 20 µM; IC50 [25]: 15.5 µM; IC50 [26]: 14.6 µM; IC50 [27]: 16.7 µM; IC50 [28]: 12.7 µM |
| CNc1ncnc2c1c(-c1cc3ccccc3o1)cn2[C@@H]1O[C@H](CO)[C@@H](O)[C@H]1O | > 44 µM | 13.6 µM | > 44 µM | 2.05 µM | inactive | inactive | inactive | inactive | inactive | inactive | inactive | inactive | inactive | inactive | inactive | inactive | > 20 µM | 8.95 µM | > 20 µM | 75.3 µM | IC50 [21]: 75.6 µM; IC50 [22]: > 20 µM; IC50 [23]: > 20 µM; IC50 [24]: > 20 µM; IC50 [25]: > 20 µM; IC50 [26]: > 20 µM; IC50 [27]: > 20 µM; IC50 [28]: > 20 µM |
| Cc1ncnc2c1c(I)cn2[C@@H]1O[C@H](CO)[C@@H](O)[C@H]1O | 13.8 µM | 8.75 µM | 20.9 µM | 2.16 µM | inactive | inactive | inactive | inactive | inactive | inactive | inactive | inactive | inactive | inactive | inactive | inactive | 4.08 µM | 2.65 µM | 3.46 µM | 13.3 µM | IC50 [21]: > 100 µM; IC50 [22]: 7.57 µM; IC50 [23]: 4.72 µM; IC50 [24]: 12.2 µM; IC50 [25]: > 20 µM; IC50 [26]: 17.8 µM; IC50 [27]: 12.6 µM; IC50 [28]: 5.48 µM |
| Cc1ncnc2c1c(-c1cc3ccccc3o1)cn2[C@@H]1O[C@H](CO)[C@@H](O)[C@H]1O | > 44 µM | 40.2 µM | > 44 µM | 6.76 µM | inactive | inactive | inactive | inactive | inactive | inactive | inactive | inactive | inactive | inactive | inactive | inactive | > 20 µM | > 20 µM | > 20 µM | 84.4 µM | IC50 [21]: 93.9 µM; IC50 [22]: > 20 µM; IC50 [23]: > 20 µM; IC50 [24]: > 20 µM; IC50 [25]: > 20 µM; IC50 [26]: 19.5 µM; IC50 [27]: > 20 µM; IC50 [28]: 17.3 µM |
| CSc1ncnc2c1c(-c1ccsc1)cn2[C@@H]1O[C@H](CO)[C@@H](O)[C@H]1O | > 44 µM | > 44 µM | > 44 µM | 10.9 µM | inactive | inactive | inactive | inactive | inactive | inactive | inactive | inactive | inactive | inactive | inactive | inactive | > 20 µM | 4.59 µM | > 15 µM | > 100 µM | IC50 [21]: 95.8 µM; IC50 [22]: > 20 µM; IC50 [23]: > 20 µM; IC50 [24]: > 20 µM; IC50 [25]: > 20 µM; IC50 [26]: 0.45 µM; IC50 [27]: > 20 µM; IC50 [28]: > 20 µM |
